Here are results for 14 molecules from ChEMBL document CHEMBL1135330, “Synthesis and evaluation of 4-hydroxyphenylacetic acid amides and 4-hydroxycinnamamides as antioxidants” (Bioorg Med Chem Lett, 2002).

The species entered for assay [1] is Rattus norvegicus. Description: Compound was tested for its inhibitory concentration against formation of lipid peroxides in rat brain homogenates by thiobarbituric acid reactive substances (TBARS) assay according to the method of Stocks. The format is functional. The method, boiled down:
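Lipid peroxidation was run on rat brain homogenate (pH 7.4) supernatant after 1000 × g for 10 min. It was started with 0.02 mM FeCl2 and 0.25 mM ascorbic acid for 30 min at 37 °C and stopped with perchloric acid. After re-centrifugation, the supernatant was reacted with 0.5% TBA at 80 °C for 1 h, cooled, and read at 532 nm.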

Assay [2] is filed under the species Rattus norvegicus. As to the kind of experiment: Compound was evaluated for its inhibitory concentration against [Fe2+]/AA- induced oxidative neuronal damage in primary cultured rat cortical cells. In kind it is functional, cell-based. In a few lines:
(§1)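 Primary rat cortical cultures at 12–14 days in vitro were HBSS-washed and exposed for 2 h to Fe2+ (100 μM)/ascorbic acid (25 μM), with compound at various concentrations present during the insult. Cultures were then washed and held in MEM plus 21 mM glucose at 37 °C, 5% CO2.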

For assay [3], the species on record is Rattus norvegicus. Description: Compound was evaluated for its inhibitory concentration against X/XO- induced oxidative neuronal damage in primary cultured rat cortical cells. The format is functional, cell-based. The method, boiled down:
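Primary rat cortical cultures at 12–14 days in vitro were washed with HBSS and exposed for 10 min to xanthine (0.5 mM)/xanthine oxidase (10 mU/mL), with compound at various concentrations present during the insult. They were then washed and kept in MEM plus 21 mM glucose at 37 °C, 5% CO2.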

Assay [4] is filed under the species Rattus norvegicus. As to the kind of experiment: Compound was evaluated for its inhibitory concentration against hydrogen peroxide- induced oxidative neuronal damage in primary cultured rat cortical cells. In kind it is functional, cell-based. The method, boiled down: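 Cortical cultures from rat, 12–14 days in vitro, were HBSS-washed and exposed to H2O2 for 5 min, with compound at various concentrations present during the exposure. Cultures were then washed and kept in MEM plus 21 mM glucose at 37 °C, 95% air/5% CO2.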

Assay [5] is filed under the species Rattus norvegicus. As to the kind of experiment: Compound was tested for its DPPH radical scavenging activity in rat brain homogenates. The format is functional.
For assay [6], the species on record is Rattus norvegicus. Description: Neuroprotective action was estimated in terms of its inhibitory concentration against superoxide and hydroxyl radicals measured by the leakage of cytoplasmic enzyme lactate dehydrogenase (LDH). The format is functional.
The species named for assay [7] is Rattus norvegicus. As to the kind of experiment: Neuroprotective action was estimated in terms of its inhibitory concentration against superoxide and hydroxyl radicals measured by the leakage of cytoplasmic enzyme lactate dehydrogenase (LDH); found highly potent. The format is functional.
Assay [8] is filed under the species Rattus norvegicus. As to the kind of experiment: Neuroprotective action was estimated in terms of its inhibitory concentration against [Fe2+]/AA- induced toxicity. In kind it is functional. In a few lines:
as §1

Some results are limits rather than exact numbers.

A word on the IC50: it is the concentration that inhibits the measured activity by half.

As for `Cc1c(C)c2c(c(C)c1O)CC[C@@](C)(CCC[C@H](C)CCC[C@H](C)CCCC(C)C)O2` [ALPHA-TOCOPHEROL], the 50% inhibitory concentration (IC50) in assay [1] came out at 4.68 µM.
Take `Cc1ccc(CCCNC(=O)/C=C/c2ccc(O)c(O)c2)cc1C`: the IC50 in assay [2] was found to be 23.7 µM; in assay [3], 2.54 µM; in assay [4], 5.91 µM; in assay [5] it was 34.3 µM; in assay [1], 1.11 µM.
On to `Cc1c(C)c2c(c(C)c1O)CCC(C)(C(=O)O)O2` (stereo unspecified) [TROLOX], for which the IC50 in assay [2] is 431 µM; in assay [3], 202 µM; in assay [4] it was 330 µM.
As for `Cc1ccc(CCCNC(=O)Cc2ccc(O)c(O)c2)cc1C`, the IC50 was 2.4 µM in assay [6]; 2.4 µM in assay [7]; 2.4 µM in assay [2]; 3.3 µM in assay [3]; 6.03 µM in assay [4]; 31 µM in assay [5]. Besides, the IC50 in assay [1] was determined as 2.6 µM.
For the molecule `Cc1ccc(CCCNC(=O)Cc2ccc(O)c(OC(C)C)c2)cc1C`, the IC50 in assay [8] is 34.2 µM; in assay [5], greater than 300 µM; in assay [1] it was 19.4 µM.
On to `COc1cc(/C=C/C(=O)NCCCc2ccc(C)c(C)c2)cc(OC)c1O`, for which the half-maximal inhibitory concentration (IC50) in assay [8] is 5.4 µM; in assay [5] it was 89.1 µM; in assay [1], 3.41 µM.
With `COc1cc(/C=C/C(=O)NCCCc2ccc(C)c(C)c2)ccc1O`, the figures for the IC50 in assay [5] and in assay [1] were 82.2 µM and 9.94 µM, respectively.
For the molecule `COc1cc(CC(=O)NCCCc2ccc(C)c(C)c2)cc(OC)c1O`, the IC50 in assay [5] stood at 50.1 µM; in assay [1], 11.8 µM.
`COc1cc(CC(=O)NCCCc2ccc(C)c(C)c2)ccc1O`: the IC50 in assay [5] stood at 179 µM; in assay [1], 25.9 µM.
As for `Cc1ccc(CCCNC(=O)Cc2cc(O)c(O)c(O)c2)cc1C`, the IC50 turned out to be 26.8 µM in assay [2]; 34.8 µM in assay [3]; 35 µM in assay [4]; 21.3 µM in assay [5]; 1.81 µM in assay [1].
As for `Cc1ccc(CCCNC(=O)Cc2ccc(O)c(Oc3ccccc3)c2)cc1C`, the IC50 is greater than 300 µM in assay [5] and 32 µM in assay [1].
For the molecule `Cc1cc(C(C)(C)C)c(O)c(C(C)(C)C)c1` [BUTYLATED HYDROXYTOLUENE], half-maximal inhibition in assay [1] (IC50) was put at 4.03 µM.
Regarding `CCCCOc1cc(CC(=O)NCCCc2ccc(C)c(C)c2)ccc1O`, the IC50 in assay [8] is 4.2 µM; in assay [5], 162 µM; in assay [1], 9.28 µM.
Turning to `CCOc1cc(CC(=O)NCCCc2ccc(C)c(C)c2)ccc1O`, the IC50 in assay [5] came out at 182 µM; in assay [1] it was 24 µM.
